Reference: ChEMBL document CHEMBL4513216, “Probing the Open Global Health Chemical Diversity Library for Multistage-Active Starting Points for Next-Generation Antimalarials” (ACS Infect Dis, 2020)

Test: Toxicity liver stage against HepG2, at 10uM
Format: cell-based
Design: test concentration 10 uM, cell line HepG2-A16-CD81EGFP
Conditions: human, HepG2-A16-CD81EGFP cells; read-out: INHIBITION
Method in brief: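 Uninfected HepG2-A16-CD81EGFP cells, 3 × 10^3 per well, 1536-well, plated on prespotted compound at 10 μM final, parasite-free screening media added to match infected plates; puromycin 10 μM positive, DMSO 0.5% negative; run in parallel with 48 h PbLuc assay at 37 °C, 5% CO2; viability by CellTiter-Glo luminescence, normalized to controls.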

Structure (SMILES)	cytotoxicity at 10 µM [%]
CC(CNC(=O)Nc1cn[nH]c1)N1CCCC1 (stereo not given)	-7.32
CC1CCC(NC(=O)Nc2ccc(CC(=O)N(C)C)cc2)CC1 (stereo not given)	3.85
Cc1cnc2n(c1=O)CC(C(=O)Nc1ccccc1Cl)CS2 (stereo not given)	-10.7
CCc1nnc(C(C)N2CCCN(C(=O)Oc3ccccc3)CC2)o1 (stereo not given)	2.79
N#Cc1cccnc1NCCNC(=O)N1CCCSCC1	-10.8
CS(=O)(=O)c1ccc2c(c1)N(C(=O)c1cccc(F)c1)CCC2	8.05
CN(C)CC1(O)CCN(C(=O)Cc2ccc3c(c2)CCCC3)C1 (stereo not given)	-7.75
CC(C)C(=O)N1CCN(Cc2ccccn2)CC2(CC(=O)N(C)C2)C1 (stereo not given)	0.0515
O=C(O)C1(Cc2ccc(F)cc2F)CCCN(Cc2ccncc2)C1 (stereo not given)	-2.74
Cc1ccc(S(=O)(=O)N2CCN(CCC(N)=O)CC2)s1	-9.88
Cc1nc(CNC(=O)c2cc(COc3ccccc3)[nH]n2)n[nH]1	8.52
Cc1cc(C)n(CC2CN(CCOc3ccccc3C#N)CCO2)n1 (stereo not given)	-3.71
CC(C)c1noc(C2CCCN2C(=O)Cc2cn3ccsc3n2)n1 (stereo not given)	4.52
O=C(O)CCc1ccc(S(=O)(=O)Nc2cnn(CC3CC3)c2)cc1	-8.35
Cc1ccc(-c2ncc(C(=O)NCCNC(=O)C(C)C)s2)c(C)c1	-6.53
CNc1nc(C(=O)N2CCCCC2c2ccc(CN(C)C)cc2)cs1 (stereo not given)	-2.86
O=S(=O)(c1cccnc1)N1CCN(Cc2nc(-c3cccs3)cs2)CC1	27.8
O=C(c1ccc[nH]1)N1CCC(c2nccn2Cc2ccncc2)CC1	-16.8
Cc1csc(C2CCCCN2C(=O)COCc2nc(C)no2)n1 (stereo not given)	1.09
O=C(CCc1ccsc1)Nc1ccnn1C1CCS(=O)(=O)C1 (stereo not given)	9.01
O=S(=O)(C1CC1)N1Cc2nccn2CC(Cn2cncn2)C1 (stereo not given)	1.02
COc1ccc(CNCC2(COc3cccnc3)C[C@@H](O)[C@@H](O)C2)cc1 (stereo not given in full)	-57
CCCNc1nc(CS(=O)(=O)c2ccccc2)cs1	0.939
c1ccc(CO[C@@H]2CO[C@@]3(CCN(Cc4ccccn4)C3)C2)nc1	-9.62
C[S+]([O-])CCNC(=O)N1CCN(c2cc(F)ccc2F)CC1 (stereo not given)	-13.4
CCC1=N[C@@]2(CC[C@@H]3CN(CC4CC4)C[C@@H]32)C(=O)N1C	0.153
CN(C)c1nccc(N(C)Cc2nc3ccccc3n2C)n1	0.482

Structure (SMILES)	cytotoxicity at 10 µM [%]
C=C(C)CN(CC)S(=O)(=O)c1cccc(F)c1C#N	-6.03
Cc1ccc(C(=O)N2CCSCC2)cc1NC(=O)Cn1cncn1	-11.1
O=C(c1cc(-c2cccnc2)[nH]n1)N1CCCC(c2cnccn2)C1 (stereo not given)	6.21
Cc1noc([C@@H]2C[C@H]3CN(Cc4cc(C)on4)C[C@H]3O2)n1	-9.33
CS(=O)(=O)c1cccc(OCC(=O)N2CCCC2c2ccc[nH]2)c1 (stereo not given)	3.92
CCOc1ccc(CC(CNC(=O)c2ccco2)C(N)=O)cc1 (stereo not given)	8.26
CCn1cnnc1CNC(=O)N1CCOC(c2ccc(Cl)cc2)C1 (stereo not given)	4.13
C=C(C)CN1CCN(Cc2cnc(-c3ccc(OC)cc3)nc2)CC1	-3.41
O=S(=O)(N1CCOCC1)N1CCC(Oc2cnccn2)CC1	-23.3
Cc1ccc(C(=O)N2CC(C(N)=O)O[C@H](C)C2)c(C)c1 (stereo not given in full)	-0.29
c1ccc(O[C@H]2CO[C@@]3(CCN(Cc4ccc5c(c4)OCO5)C3)C2)nc1	-76.4
O=C1OC2(CCNCC2)CN1CC(=O)N1CCCC1c1ccco1 (stereo not given)	-14.6
Cc1cc(C(F)(F)F)nn1C(C)C(=O)NN1CCN(C)CC1 (stereo not given)	20.4
NC(=O)CSCCC(=O)N1CCCC1c1ccsc1 (stereo not given)	-13.6
CSc1ccccc1NC(=O)CCC(=O)N(C)C1CCN(C)CC1	-2.91
CC1CCCCN1C(=O)c1nc2c(n1C(C)C)CCN(C(=O)C1CC1)C2 (stereo not given)	15.4
COc1ccc(CCNC(=O)C(C)Nc2ccc(C)c(C)c2)cc1 (stereo not given)	2.7
Cc1cccc(NC(=O)C(C)Oc2ccc3c(c2)OCO3)n1 (stereo not given)	-9.25
O=C(COCc1nc(-c2ccncc2)no1)N1CCCC1	-10.7
O=C1CC(c2ccco2)c2sc(C(=O)O)c(-c3ccccc3)c2N1 (stereo not given)	19.1
CCS(=O)(=O)N1Cc2ncn(C)c2C(COCC2CCOCC2)C1 (stereo not given)	-72.6
COc1ccccc1C1(O)CCCN(C(=O)c2csc(C(C)=O)c2)C1 (stereo not given)	-1.41
N#Cc1cc(C(F)(F)F)ccc1NCC1CCS(=O)(=O)CC1	10.2
COCCC1(CO)CCCN(CCCc2ccccc2)C1 (stereo not given)	-1.4
c1cnnc(N2CCCC2CNCc2nc(-c3cccs3)no2)c1 (stereo not given)	-7.69
Cc1cc(Cl)ccc1NCc1ccc(C(=O)N(C)C)[nH]1	7.31
Cc1cccc(CN2C[C@@H]3CN(C(=O)[C@H]4CCCO4)C[C@@H]3C2=O)c1	9.95

Structure (SMILES)	cytotoxicity at 10 µM [%]
Cc1ccc(F)c(OC2(C(=O)O)CCN(C(=O)C3CCCC3)CC2)c1	3.33
COc1ccc(C2OC(COc3ccc(C)cc3)=NN2C(C)=O)cc1 (stereo not given)	-6.19
c1cnc(N2CCC3(CCCN(CC4CC4)C3)CC2)nc1	-3.24
CSCc1cccc(S(=O)(=O)N2CCCCC2)c1	6.61
COC[C@@H]1CCCN1C(=O)CCc1c(C)nn(C)c1C	5.01
CC(C)(C)n1c(NC(=O)CNC(=O)NC2CC2)nc2ccccc21	4.23
CCN1CC(C(=O)N2CCc3cc(C(=O)N(C)C)n(C)c3C2)CCC1=O (stereo not given)	-48.1
COc1cccc(CN2C[C@@H]3COC[C@]3(CNC(=O)C3CC3)C2)c1	-99
CCCc1nnc(NCCn2nc(C)c(Cl)c2C)o1	1.89
COC(=O)c1ccc(S(=O)(=O)NCc2cccnc2N(C)C)cc1	9.3
Cc1nc(N2CCN(C(=O)c3ccccc3)CC2)c2cnn(C)c2n1	-11.5
Cc1cccc(C(=O)N2CCCC2)c1NCC(=O)NC1(C#N)CCCC1	-11.5
O=C(CN1CCC(c2cc(=O)n3c(n2)CCCCC3)CC1)N1CCCC1	4.62
NC(=O)c1ccc(OCCC(=O)NC2CCc3c(F)cccc32)cc1 (stereo not given)	2.02
Cc1ncccc1C(=O)Nc1cccc(OCC(F)F)n1	-7.79
c1cc(CCN2CCN(c3ccc4nncn4n3)CC2)ccn1	4.76
CS(=O)(=O)N[C@@H]1CCN(Cc2cccnc2)[C@H]1Cc1cccnc1	-70.2
O=C(NCc1ccc(Cl)cc1)C1=NOC2(CCNC2)C1 (stereo not given)	-4.21
COCCOc1ccc(NC(=O)N(CC2CCOC2)C2CC2)cn1 (stereo not given)	-1.29
COCC(=O)NCCC(=O)N1CCN(S(=O)(=O)c2cccc(Br)c2)CC1	-40.4
COc1cccc(S(=O)(=O)N2CCCCC2CCN2CCCC2=O)c1 (stereo not given)	7.12
O=C(NCCCSC1CCCCC1)C1NCCc2[nH]cnc21 (stereo not given)	-0.283
Cc1cc(C)c2c(OCC(=O)N(C)CC(=O)NC(C)C)nn(C)c2n1	1.28
CN1CCC(Cc2noc(-c3cccc(Oc4ncccn4)c3)n2)CC1	-5.21
Cc1c(CN2CCc3[nH]cnc3C2C(=O)O)[nH]c2ccc(F)cc12 (stereo not given)	-4.23
O=C(NCc1cccs1)C1CCN(c2cc(-n3ccnc3)ncn2)CC1	-3.27
